Measurements reported in ChEMBL document CHEMBL1772975, “Novel potent and selective σ ligands: evaluation of their agonist and antagonist properties” (J Med Chem, 2011).
Activity calls are given as the source filed them. No cut-off for these calls is given here.

Tests used:
[1] = molecular target: Sigma non-opioid intracellular receptor 1 (Cavia porcellus, UniProt Q60492); experiment: Displacement of [3H]-(+)-pentazocine from sigma 1 receptor in guinea pig brain membranes after 150 mins; format: cell membranes, Membrane
Chain of Sigma non-opioid intracellular receptor 1 (Q60492 whole entry): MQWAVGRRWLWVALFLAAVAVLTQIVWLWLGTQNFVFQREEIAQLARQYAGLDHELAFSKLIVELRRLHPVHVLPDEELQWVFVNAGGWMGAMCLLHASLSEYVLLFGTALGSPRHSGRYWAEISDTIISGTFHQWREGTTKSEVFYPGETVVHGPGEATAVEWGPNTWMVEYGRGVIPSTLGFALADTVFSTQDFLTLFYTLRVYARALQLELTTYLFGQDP

[2] = Displacement of [3H]DTG from sigma 2 receptor in guinea pig brain membranes after 120 mins; format: cell membranes, Cavia porcellus, Membrane
[3] = organism: Cavia porcellus; experiment: Selectivity ratio of Ki for sigma 1 receptor in guinea pig brain membranes to Ki for sigma 2 receptor in guinea pig brain membranes; format: cell membranes
[4] = molecular target: Sigma non-opioid intracellular receptor 1 (Cavia porcellus) (UniProt Q60492); experiment: Displacement of [3H]-(+)-pentazocine from sigma 1 receptor in guinea pig brain membranes after 150 mins in presence of 1 mM to 250 uM of phenytoin; format: cell membranes; settings: Membrane
Chain of Sigma non-opioid intracellular receptor 1 (Cavia porcellus) (Q60492 whole entry): as above
In short: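 Guinea pig brain [3H](+)-pentazocine competition binding run without phenytoin and with 250 μM or 1 mM phenytoin. Ki ratios (control/with phenytoin) computed. Hill analysis of competition curves. Cocaine served as the putative σ1 agonist control.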

[5] = molecular target: Mu-type opioid receptor (Rattus norvegicus) (UniProt P33535); experiment: Displacement of [3H]naloxone from mu opioid receptor in rat brain membranes; format: cell membranes
Chain of Mu-type opioid receptor (Rattus norvegicus) (P33535 whole entry): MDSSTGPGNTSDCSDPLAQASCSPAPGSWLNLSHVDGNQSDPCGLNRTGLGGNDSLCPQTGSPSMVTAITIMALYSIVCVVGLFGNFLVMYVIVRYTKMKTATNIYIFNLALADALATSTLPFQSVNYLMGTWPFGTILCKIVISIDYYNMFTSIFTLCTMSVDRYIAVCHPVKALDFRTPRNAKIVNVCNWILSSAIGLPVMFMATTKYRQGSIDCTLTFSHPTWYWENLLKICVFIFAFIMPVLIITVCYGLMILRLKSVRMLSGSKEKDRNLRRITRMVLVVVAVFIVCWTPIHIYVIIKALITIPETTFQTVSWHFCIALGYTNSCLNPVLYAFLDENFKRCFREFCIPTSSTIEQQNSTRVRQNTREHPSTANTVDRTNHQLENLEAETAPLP

[6] = molecular target: D(1A) dopamine receptor (Rattus norvegicus) (UniProt P18901); experiment: Binding affinity to dopamine D1 receptor in rat striatum; format: tissue-based
Chain of D(1A) dopamine receptor (Rattus norvegicus) (P18901 whole entry): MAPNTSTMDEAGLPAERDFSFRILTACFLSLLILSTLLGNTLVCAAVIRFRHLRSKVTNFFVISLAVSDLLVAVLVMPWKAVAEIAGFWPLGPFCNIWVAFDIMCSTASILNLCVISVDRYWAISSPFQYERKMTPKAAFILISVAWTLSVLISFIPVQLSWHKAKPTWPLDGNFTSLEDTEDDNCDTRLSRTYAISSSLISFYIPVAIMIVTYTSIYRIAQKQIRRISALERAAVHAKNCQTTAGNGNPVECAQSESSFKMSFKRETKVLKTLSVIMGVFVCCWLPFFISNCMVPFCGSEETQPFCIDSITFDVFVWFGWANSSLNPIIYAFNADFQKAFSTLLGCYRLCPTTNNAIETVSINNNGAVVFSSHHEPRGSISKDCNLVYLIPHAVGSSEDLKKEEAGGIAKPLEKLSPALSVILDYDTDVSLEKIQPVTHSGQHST

[7] = molecular target: D(2) dopamine receptor (Rattus norvegicus) (UniProt P61169); experiment: Binding affinity to dopamine D2 receptor in rat striatum; format: tissue-based
Chain of D(2) dopamine receptor (Rattus norvegicus) (P61169 whole entry): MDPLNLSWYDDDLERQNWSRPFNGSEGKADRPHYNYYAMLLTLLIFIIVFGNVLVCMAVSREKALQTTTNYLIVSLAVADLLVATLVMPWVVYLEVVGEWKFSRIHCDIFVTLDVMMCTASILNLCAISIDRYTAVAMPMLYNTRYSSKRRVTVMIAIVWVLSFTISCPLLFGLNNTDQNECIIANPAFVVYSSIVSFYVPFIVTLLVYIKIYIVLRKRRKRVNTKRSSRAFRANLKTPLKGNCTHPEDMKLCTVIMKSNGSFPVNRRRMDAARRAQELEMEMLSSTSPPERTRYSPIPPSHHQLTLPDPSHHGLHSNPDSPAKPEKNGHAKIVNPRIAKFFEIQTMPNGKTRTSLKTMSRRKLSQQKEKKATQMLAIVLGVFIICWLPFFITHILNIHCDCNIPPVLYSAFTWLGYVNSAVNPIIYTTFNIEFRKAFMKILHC

[8] = molecular target: D(3) dopamine receptor (Rattus norvegicus) (UniProt P19020); experiment: Binding affinity to dopamine D3 receptor in rat olfactory tubercle; format: tissue-based
Chain of D(3) dopamine receptor (Rattus norvegicus) (P19020 whole entry): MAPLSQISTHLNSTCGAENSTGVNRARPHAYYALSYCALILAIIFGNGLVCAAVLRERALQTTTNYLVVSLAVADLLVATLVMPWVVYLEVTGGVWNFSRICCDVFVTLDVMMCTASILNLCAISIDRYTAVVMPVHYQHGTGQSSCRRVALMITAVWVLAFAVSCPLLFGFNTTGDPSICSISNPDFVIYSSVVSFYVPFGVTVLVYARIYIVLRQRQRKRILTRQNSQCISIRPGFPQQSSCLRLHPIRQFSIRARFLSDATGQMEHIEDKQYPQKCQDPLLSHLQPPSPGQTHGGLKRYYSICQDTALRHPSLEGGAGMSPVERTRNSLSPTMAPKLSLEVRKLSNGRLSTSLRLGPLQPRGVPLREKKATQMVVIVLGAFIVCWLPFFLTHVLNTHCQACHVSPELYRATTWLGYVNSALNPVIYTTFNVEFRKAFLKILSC

[9] = Binding affinity to dopamine D4.2 receptor
[10] = molecular target: 5-hydroxytryptamine receptor 2A (Rattus norvegicus) (UniProt P14842); experiment: Binding affinity to 5-HT2A receptor in rat cortex; format: tissue-based
Chain of 5-hydroxytryptamine receptor 2A (Rattus norvegicus) (P14842 whole entry): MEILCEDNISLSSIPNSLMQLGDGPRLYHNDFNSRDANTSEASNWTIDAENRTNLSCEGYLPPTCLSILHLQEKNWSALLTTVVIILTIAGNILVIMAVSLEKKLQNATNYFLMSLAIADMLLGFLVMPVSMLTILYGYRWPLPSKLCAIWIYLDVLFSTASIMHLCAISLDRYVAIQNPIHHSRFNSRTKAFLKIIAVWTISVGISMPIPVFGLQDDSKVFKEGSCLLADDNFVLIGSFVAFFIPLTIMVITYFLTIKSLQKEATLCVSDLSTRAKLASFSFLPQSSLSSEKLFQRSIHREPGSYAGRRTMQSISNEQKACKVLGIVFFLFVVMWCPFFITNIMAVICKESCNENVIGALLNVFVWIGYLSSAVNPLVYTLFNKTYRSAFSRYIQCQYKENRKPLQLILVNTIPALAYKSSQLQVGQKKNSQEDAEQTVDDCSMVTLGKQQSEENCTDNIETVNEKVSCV

[11] = molecular target: Adrenergic receptor alpha-1 (Rattus norvegicus) (UniProt P15823+P23944+P43140); experiment: Binding affinity to adrenergic alpha1 receptor in rat cortex
[12] = system: Rattus norvegicus; experiment: Antinociceptive activity in Sprague-Dawley rat assessed as mean AUC of thermal-stimulus induced tail flick latency for 60 mins at 1 mg/kg, sc; format: functional, organism-based; parameters: dose 1 mg/kg
In short: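 Rats given test compound 1 mg/kg sc alone. Tail flick latency to thermal stimulation, expressed as percent change from basal, tracked over a 60 min window. Summarised as mean area under the curve (MAUC) after the last injection. Compared against saline-treated rats, n = 8–10 per group, mean ± SD, significance at p < 0.05.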

[13] = system: Rattus norvegicus; experiment: Potentiation of (-)-U50488H-induced antinociceptive activity in Sprague-Dawley rat assessed as mean AUC of thermal-stimulus induced tail flick latency for 60 mins at 1 mg/kg, sc treated 45 mins before (-)-U50488H challenge; format: functional; settings: route subcutaneous
In short: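 Rats were pretreated sc with test compound at 1 mg/kg 45 min before the κ agonist (−)-U50,488H at 5 mg/kg sc. Thermal-stimulus tail flick latency was taken as percent change from basal over 60 min and summarised as MAUC after the last injection. Groups were compared with saline- and U50,488H-only groups, n = 8–10, mean ± SD, p < 0.05.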

[14] = Agonist activity at sigma 2 receptor in guinea pig longitudinal muscle/myenteric plexus assessed as inhibition of electrically-induced contraction; format: functional; settings: Cavia porcellus
In short: (§1)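 Guinea pig ileum preparation with sigma-1 receptors desensitized. Electrically evoked contractions recorded in an isolated organ bath; a dose-response curve was built from the inhibition of the evoked contractions.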

[15] = Partial agonist activity at sigma 2 receptor in guinea pig longitudinal muscle/myenteric plexus assessed as inhibition of electrically-induced contraction; format: functional, Cavia porcellus; in short: as §1
[16] = system: LNCaP; experiment: Antiproliferative activity against human LNCAP cells at 100 uM after 48 hrs; format: functional, cell-based
In short: (§2)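 LNCaP (hormone-sensitive) and PC3 (hormone-refractory) prostate tumour cells exposed to 100 μM compound for 48 h; antiproliferative effect measured. Haloperidol and haloperidol metabolite II run as references.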

[17] = system: PC-3; experiment: Antiproliferative activity against human PC3 cells at 100 uM after 48 hrs; format: functional, cell-based; in short: as §2

| SMILES | Ki [1] [nM] | Ki [2] [nM] | Ratio Ki [3] | also measured |
| --- | --- | --- | --- | --- |
| COC(=O)[C@]1(c2ccccc2)C[C@@H]1CN1C2C=C(c3ccc(Cl)cc3)CC1CC2 (mixture of isomers) | 397 | 943 | 2.4 |  |
| COC(=O)[C@]1(c2ccccc2)C[C@@H]1CN1[C@@H]2CC[C@H]1C[C@@](O)(c1ccc(Cl)cc1)C2 | 44 | 58.3 | 1.3 |  |
| COC(=O)[C@H]1[C@@H](OC(=O)c2ccccc2)C[C@@H]2CC[C@H]1N2C |  |  |  | inhibition [4]: inactive |
| COC(=O)[C@@]1(c2ccccc2)C[C@H]1CN1CCC(O)(c2ccccc2)CC1 | 7.01 | 571 | 81.4 | Activity [5]: Active; Activity [6]: Active; Activity [7]: Active; Activity [8]: Active; Activity [9]: Active; Activity [10]: Active; Activity [11]: Active; inhibition [4]: Active; Activity [12]: inactive; Activity [13]: 118.2% |
| O=C(CCCN1CCC(O)(c2ccc(Cl)cc2)CC1)c1ccc(F)cc1 [HALOPERIDOL] |  | 16 |  |  |
| COC(=O)[C@]1(c2ccccc2)C[C@@H]1CN1CCC(O)(c2ccccc2)CC1 | 5.02 | 28.2 | 5.6 |  |
| Cc1ccccc1NC(=N)Nc1ccccc1C [DITOLYLGUANIDINE] |  | 23 |  |  |
| O=C(CCCc1ccccc1)OC(CCCN1CCC(O)(c2ccc(Cl)cc2)CC1)c1ccc(F)cc1 (racemic) | 5.4 | 0.98 | 0.18 |  |
| COC(=O)[C@]1(c2ccccc2)C[C@@H]1CN1CCC(O)(c2ccc(Cl)cc2)CC1 | 3.95 | 21.9 |  | inhibition [4]: Active |
| COC(=O)[C@@]1(c2ccccc2)C[C@H]1CN1[C@@H]2CC[C@H]1C[C@@](O)(c1ccc(Cl)cc1)C2 | 520 | 25.2 | 0.05 | Activity [5]: Active; Activity [6]: Active; Activity [7]: Active; Activity [8]: Active; Activity [9]: Active; Activity [10]: Active; Activity [11]: Active; EC50 [14]: 2300 nM; Alpha max [15]: 0.4; Activity [16]: Active; Activity [17]: Active |
| COC(=O)[C@@]1(c2ccccc2)C[C@H]1CN1C2C=C(c3ccc(Cl)cc3)CC1CC2 (mixture of isomers) | 198 | 565 | 2.8 |  |
| COC(=O)[C@@]1(c2ccccc2)C[C@H]1CN1CCC(O)(c2ccc(Cl)cc2)CC1 | 5.61 | 23.4 |  |  |
